# Screening results as filed in PubChem.
# KCNK9 inh – blocks the human KCNK9 two-pore domain potassium channel | HEK293 KCNK9, FluxOR thallium flux fluorescence; stronger effect = lower value | 1.2% of 310,000 active | B-score at 10 µM | Q9NPC2 | AID 488922;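 active = ratio B-score over 3 SD below the library mean, with starting fluorescence within 5 SD of its mean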;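 note: negative B-score means less thallium flux so channel inhibition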
# hERG protect – shields human hERG channel from block by proarrhythmic agents | Q12809 | CHO-hERG, FluxOR thallium flux, dofetilide IC70 present | activation (rescue from dofetilide block), less the hit threshold, % at 10 µM | 0.51% of 310,000 active;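 active = activation above the mean of controls blocked by dofetilide plus 5 SD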;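 note: thallium influx through hERG after potassium depolarization seen as dye fluorescence rise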
# KCNQ1 pot – human KCNQ1 channel potentiation or activation | P51787 | CHO-K1 KCNQ1, thallium flux FluxOR fluorescence; stronger effect = higher value | B-score at 10 µM | 0.35% of 310,000 active | AID 2648;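 active = fluorescence ratio B-score, a plate-corrected score, at least three library SD, with initial intensity B-score within 5 SD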
# Target sequence (P51787 whole entry, looked up): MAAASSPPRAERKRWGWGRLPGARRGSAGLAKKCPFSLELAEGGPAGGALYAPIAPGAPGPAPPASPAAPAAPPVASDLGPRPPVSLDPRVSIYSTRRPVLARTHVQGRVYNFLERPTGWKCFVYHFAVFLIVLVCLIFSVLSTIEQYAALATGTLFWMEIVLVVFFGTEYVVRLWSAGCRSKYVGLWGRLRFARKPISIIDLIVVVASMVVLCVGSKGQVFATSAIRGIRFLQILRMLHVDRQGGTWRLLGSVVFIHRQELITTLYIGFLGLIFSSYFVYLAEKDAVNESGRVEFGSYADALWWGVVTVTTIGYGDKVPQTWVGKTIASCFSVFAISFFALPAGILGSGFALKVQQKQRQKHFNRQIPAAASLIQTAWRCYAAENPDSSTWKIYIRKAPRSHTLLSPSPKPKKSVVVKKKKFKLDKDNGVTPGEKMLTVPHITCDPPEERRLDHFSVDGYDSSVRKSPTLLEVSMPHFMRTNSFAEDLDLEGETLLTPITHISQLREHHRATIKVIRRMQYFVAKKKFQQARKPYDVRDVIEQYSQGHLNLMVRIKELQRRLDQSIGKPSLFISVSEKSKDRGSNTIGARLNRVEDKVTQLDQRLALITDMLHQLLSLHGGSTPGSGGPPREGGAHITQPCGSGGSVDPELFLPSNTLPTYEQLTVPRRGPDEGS
#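 Material: CHO-K1 cells stably expressing KCNQ1. Medium: assay buffer for compound exposure, DMSO matched across wells. Reagent: K+/Tl+ depolarizing stimulus. Compound dosing: single-concentration screen. Times: 37 °C overnight plating, 90-min dark dye load, 20-min compound pretreatment. Technique: FluxOR Tl+ flux fluorescence.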
# KCNK3 inh – human KCNK3 channel inhibition, primary screen | CHO-KCNK3 thallium flux, FluxOR fluorescence; stronger effect = lower value | B-score at 10 µM | 0.84% of 340,000 active;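 active = B-score under library mean minus 4 SD, starting fluorescence ratio at most library mean plus 5 SD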;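 note: more negative B-score means stronger inhibition of thallium flux through KCNK3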
# KCNQ1 inh – blocks the human KCNQ1 potassium channel. P51787. CHO-K1 KCNQ1, FluxOR thallium flux fluorescence; stronger effect = higher value. B-score at 10 µM. 1.3% of 310,000 active. AID 2642;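 active = compounds whose thallium flux B-score, printed positive for inhibition, exceeds three library SD while starting fluorescence stays within three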;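 note: channel opened by potassium depolarization with thallium stimulus after 20 min compound exposure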
# Kir21 block – inhibitors of mouse Kir2.1 inward-rectifier potassium channel. P35561. B-score at 10 µM. 0.85% of 310,000 active. AID 1672. HEK293-Kir2.1, FluxOR thallium flux fluorescence; stronger effect = lower value;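 active = fluorescence ratio B-score at or below minus 3 SD of library scores, with starting-brightness B-score within 2 SD, cut at about -4.2 in these data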;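 note: channel flux triggered by added potassium and thallium sulfate stimulus; B-score of peak minus minimum fluorescence over baseline after thallium stimulus; more negative B-score means stronger Kir2.1 block with less thallium influx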
# A number is an active result; - = inactive; . = no result given. The list is not random: actives were taken first. Their share in the collection is about 3.7%.
SMILES,KCNK9 inh,hERG protect,KCNQ1 pot,KCNK3 inh,KCNQ1 inh,Kir21 block
CCN(Cc1ccccc1)S(=O)(=O)c1ccc(C(=O)N(CCCN(C)C)c2nc3cc4c(cc3s2)OCO4)cc1,-,-,-,-,6,-
CN1CC(c2ccccn2)C2(SC(=S)N(Cc3ccccc3)C2=O)C12C(=O)Nc1ccccc12 (centres undefined),-,-,-,-,6,-
Cc1cccc(NC(=S)NCCC(c2ccccc2)c2ccccc2)c1,-,-,-,-,-,-
CCn1c(O)c(N=NC(=O)CNC(=O)c2ccccc2F)c2ccccc21,-,-,-,-,-,-
CC(C)=CCc1cc2c(=O)c3c(O)c4c(cc3oc2c(O)c1O)OC(C)C4(C)C (centres undefined),-,-,-,.,6,-
Cc1cc(C)c(NC(=O)CNC(=O)c2ccc3ncsc3c2)c(C)c1,.,.,.,-,.,.
CN(C)CCN=Cc1c(O)n(-c2ccc(S(=O)(=O)N3CCOCC3)cc2)c(=O)c2ccccc12,.,.,.,-,.,.
N#CCc1cccnc1Sc1ccc(Cl)cc1,-,-,-,-,-,-
COc1ccc(C#Cc2ccc3c(c2)c(=O)c2ccccc2n3C)cc1,-7.4,-,-,-,-,-
CC(OC(=O)CN1C(=O)NC2(CCCC2)C1=O)C(=O)c1ccccc1 (centres undefined),-,-,-,-,-,-
O=C1Nc2ccccc2C(=O)C1(Cl)Cc1ccccc1 (centres undefined),-,-,-,-,-,-5.21
O=[N+]([O-])c1ccc(/C=C/C2=NN(c3ccccc3)C(c3ccco3)C2)o1 (centres undefined),-,-,-,-9.7,-,-
C=CCCCCCCCCC(=O)NNC1CC(=O)N(c2ccccc2)C1=O (centres undefined),-,-,-,-,-,-
O=C1c2ccccc2NC(c2ccc(Br)o2)N1O (centres undefined),.,.,.,-,.,.
CCn1cc(C(=O)NC2CCCCCC2)c(=O)c2ccc(C)nc21,-,-,-,-,-,-
O=C(Cn1cnc([N+](=O)[O-])n1)c1ccccc1,-,-,-,-,-,-
COc1cc(/C=C2\SC(=S)N(NS(=O)(=O)c3ccc(C)cc3)C2=O)ccc1O,-,-,-,-,-,-
COc1cc(C)c(Br)cc1S(=O)(=O)NCCN1CCOCC1,-,-,-,-,-,-
CC1CCN(c2nc(CN3CCCCC3)nc3scc(-c4ccccc4)c23)CC1,-,-,-,-,-,-7.62
CSC(C(=O)c1cc2ccccc2o1)c1ccccc1 (centres undefined),-,-,15,-,-,-
Fc1cccc(Cl)c1CSc1nnc(CNc2ccccc2)o1,-,-,-,-,-,-
CN(C(=S)NC(=O)c1ccccc1Br)C1CCCCC1,-,-,13,-,-,-
COc1cc(/C=C2\C(=O)ON=C2c2ccccc2)cc(Br)c1O,-,-,-,-,7,-6.63
COc1ccc(CC2=CC(=O)c3ccccc3C2=O)cc1,-,-,-,-,8,-
Cc1sc(-c2ccccn2)nc1OC(=O)c1cccc(Cl)c1Cl,-,5.8,-,-,-,-
SMILES,KCNK9 inh,hERG protect,KCNQ1 pot,KCNK3 inh,KCNQ1 inh,Kir21 block
CCN(c1ccccc1)S(=O)(=O)c1ccc(Cl)nc1,-,-,-,-,-,-4.3
COc1ccc(-c2csc(NC(=O)C3CCCCN3S(=O)(=O)c3ccccc3)n2)cc1 (centres undefined),-,-,151,-,-,-
Cn1c(=S)[nH]c2sc3c(c2c1=O)CCC(C(C)(C)C)C3 (centres undefined),-,56.7,80,-,-,-
CC1CCCCCCC1OC(=O)c1ccccc1C(=O)O (centres undefined),.,.,.,-,.,.
CN1CCN(C(c2ccccn2)c2cc(Cl)c3cccnc3c2O)CC1 (centres undefined),-,-,-,-,-,-
CC1CCCCC1NC(=O)C1CCN(c2c3c(nc4ncnn24)CCC3)CC1 (centres undefined),-,-,-,-,-,-
CCOC(=O)c1cc(-c2nnc(-c3ccc(Oc4ccccc4)cc3)o2)c(C)nc1C,-,-,-,-10,-,-
CCn1cc(CCC(=O)NCc2cccc(OC)c2OC)c2ccccc21,-,6.4,-,-,-,-
Cc1ccc(C(C)NC(=O)c2cccs2)cc1C (centres undefined),-,5.2,-,-,-,-
O=C(Nc1ccccn1)c1ccc(Cl)c(S(=O)(=O)N2CCOCC2)c1,-,-,-,-,-,-
CC(Cc1ccccc1)NC(=O)CSc1nc2nc3c(cc2c(=O)n1-c1ccccc1)COC(C)(C)C3 (centres undefined),-,-,-,-,-,-
